The list is not random: actives were taken first. Their share in the collection is about 2.1%.
Yeast lifespan up: extends the lifespan of yeast. AID 775. inhibition of the nicotinamide effect, % at 10 µM. 0.68% of 130,000 active. S. cerevisiae growth with nicotinamide, OD615; deaD strain in restrictive glucose medium;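 active = inhibition above a set limit, placed 3 SD over the median of all compounds, cut at about 26% in these data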;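 note: 0% = nicotinamide-treated wells and 100% = cells grown without nicotinamide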
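Buffer or medium: CSMM-D glucose medium, restrictive; test system: modified budding yeast, DeaD strain; compound: single dose 10 µM compound, 0.25% DMSO; schedule: culture preincubation 4 h, compound exposure 48 h, both 30 °C; detection: optical density (absorbance) at 615 nm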
Yeast growth inh: chemicals that inhibit yeast BB579 growth in restrictive medium (lifespan-shortening candidates); 0.51% of 140,000 active; S. cerevisiae BB579 growth, OD615, 48 h; inhibition, % at 10 µM;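 active = inhibition above a set limit, 3 SD over the mean compound inhibition, cut at about 44% in these data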
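test system = yeast BB579 (DeaD) | buffer or medium = restrictive CSMM-D medium | doses = single compound dose of 10 µM, 0.25% DMSO final | times = 4 h preincubation and 48 h exposure at 30 °C | technique = culture absorbance at 615 nm | benchmarks = amphotericin B 10 µg/mL, positive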
MRP1 act: MRP-1 activation; 0.61% of 140,000 active; H69AR cells + doxorubicin, viability rescue, CellTiter-Glo; viability increase, % at 10 µM;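 active = viability gain under doxorubicin at or above a set limit, the compound median plus 3 SD, cut at about 4.7% in these data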;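 note: MRP-1 overexpressing cells given doxorubicin 25 µM after compound pretreatment; 18-22 h compound pretreatment then 72 h with doxorubicin before readout; 0% = doxorubicin-only wells and 100% = vehicle-treated cells without doxorubicin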
Phagocytosis inh: inhibitors of macrophage phagocytosis | J774A.1 macrophage IgG-bead phagocytosis, imaging | inhibition, % at 5 µM | 0.07% of 110,000 active | AID 1029;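 active = inhibition above the mean of the plate negative controls plus 5 SD, cut at about 13% in these data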;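 note: phagocytic index as fraction of beads internalized from green versus red external bead signal; plate controls were DMSO negative control for no effect and cytochalasin-D positive control for full effect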
SDO1 yeast rescue: sdo1-depleted yeast growth rescue | z-score at 10 µM | S. cerevisiae sdo1-depleted JHY4D growth rescue, OD600 30 h; active compounds read high; pdr5 snq2 efflux-pump mutant strain | AID 817 | 0.21% of 140,000 active;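 active = z-score above 3 at both the 24 hr and the 30 hr optical density reads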;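 note: z-score against mean and SD of all compound wells on the same plate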
MRP reversal: compounds reversing MRP-mediated drug resistance. differential viability (reversal), % at 10 µM. AID 602. H69AR cells + 2 uM doxorubicin, CellTiter-Glo, 72 h. 0.04% of 85,000 active;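 active = viability drop by adding the cancer drug above about 55%, with treated viability meeting a 40% cutoff, limit read from the data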;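 note: viability without doxorubicin minus viability with 2 µM doxorubicin for each compound; larger differential means the compound sensitizes cells more to doxorubicin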
The depositor's hits bear a star; nt = no result shown; [ ] = remark or other dose.

SMILES	Yeast lifespan up	Yeast growth inh	MRP1 act	Phagocytosis inh	SDO1 yeast rescue	MRP reversal
c1ccc(-c2ccc(C(c3ccccc3)n3ccnc3)cc2)cc1 (configuration not stated)	-7.0	96.1*	-1.4	nt	-2.85	0.4
COCCCNC(CC(=O)Nc1ccc(OC)cc1OC)C(=O)O (configuration not stated)	101.4*	-21.7	0.3	0.8	1.36	0.1
Nc1ccc(CC2SC(=O)NC2=O)cc1 (configuration not stated)	-1.1	5.6	9.4*	-0.8	1.1	13.5
CCn1c(C)nc2cc(C(=O)OC(C(F)(F)C(F)F)C(F)(F)C(F)F)ccc21	-16.6	-25.3	1.4	-1.9	-1.42	7.3
Cn1c(Cl)c(/C=N/OC(=O)c2ccc(Cl)cc2)c2ccccc21	-17.3	-60.0	-0.9	0.1	-0.56	nt
COCC(C)NC(=O)CCS(=O)(=O)c1nc(-c2ccc(OC)cc2)cc(C(F)(F)F)n1 (configuration not stated)	-6.4	-59.2	0.5	-1.3	-1	nt
Cc1cccc2cc(COC(=O)C(C)(C)C)c(=O)[nH]c12	-2.2	-43.2	2.2	-1.3	-0.38	5.2
CCS(=O)(=O)NCc1csc(C)n1	-17.4	-39.0	-2.7	-1.2	1.06	6.8
CNc1sc(C(=O)c2cccs2)c(N)c1-c1nc2ccccc2s1	-24.1	8.1	9.0*	-0.3	-1.19	-13.7
C[C@@H](C(=O)Nc1ccc2ccccc2c1)[C@@H]1C[C@@]1(C)[C@@H](NC(=O)c1ccccc1)c1ccccc1	3.7	-34.0	-1.8	nt	1.21	nt
COc1ccccc1C(=O)NNC(=S)NC(=O)c1ccco1	8.0	81.5*	-2.3	0.8	-1.23	nt
CCCCOc1ccc(C(=O)Oc2ccc(C)nc2)cc1	-16.5	-28.9	5.5*	-3.2	-1.03	5.8
O=C(CNC(=O)c1cccs1)OCC(=O)c1ccc2ccccc2c1	-26.9	-36.1	-2.3	nt	0.02	-6.7
O=C(Nc1ccc(O)c2c(=O)cc(-c3ccccc3Cl)oc12)c1ccccc1Cl	5.8	-37.5	-2.2	nt	-0.82	nt
CCC(=O)NC(=S)NNC(=O)c1ccc(OC)cc1	-5.9	-16.7	1.8	nt	2.08	nt
COc1ccccc1C1(CC(=O)O)CCOC(C)(C)C1 (configuration not stated)	-4.7	-34.4	-1.9	-0.5	0.67	nt
COc1ccc(/C=C2\SC(=N)N(c3nccs3)C2=O)cc1OC	37.5*	-28.4	-5.1	1.1	1.73	nt
CCCCNC(=O)c1c(O)c2cccc3c2n(c1=O)CCC3	7.7	-16.2	-1.5	-1.3	-1.23	-2.1
CC(Sc1nc(C(C)(C)C)cc(-c2ccccc2)c1C#N)C(=O)Nc1ccccc1 (configuration not stated)	-2.8	-45.9	-3.4	-8.8	0.49	nt
Cc1cc(NC(=O)C2CC2)ncc1NC(=O)C12CC3CC(CC(C3)C1)C2	28.9*	-30.8	1.0	0.1	-2.26	4.2
CN(C)S(=O)(=O)c1ccc(NC(=O)COC(=O)c2ccccn2)cc1	5.0	-1.2	-2.0	-3.2	0.32	12.9
Oc1ccc2ccccc2c1N=Nc1ccccn1	-7.4	90.4*	-6.1	-0.7	-0.17	nt
NC(N)=NC(N)=NCCc1ccccc1	4.5	-14.8	-0.2	nt	1.04	-11.4
COc1cc(OC)cc(C(=O)NC(=S)NNC(=O)c2cnccn2)c1	22.7	28.5	-0.9	-5.5	-1.33	nt
c1ccc(N(c2ccccc2)c2nc(-n3ccnc3)nc(-n3ccnc3)n2)cc1	-11.6	91.8*	-1.8	-1.9	-2.82	-10.0
SMILES	Yeast lifespan up	Yeast growth inh	MRP1 act	Phagocytosis inh	SDO1 yeast rescue	MRP reversal
O=C(Nc1cccc(C(F)(F)F)c1)C(Sc1cccc[n+]1[O-])c1ccccc1 (configuration not stated)	2.8	58.9*	-1.8	0.5	0.63	nt
COn1c(SC(C)C)nc2ccccc2c1=O	-27.0	-32.1	-2.2	nt	-0.56	9.9
CN1CCN(c2ccc([N+](=O)[O-])cc2/C=N/NC(=O)c2ccc(F)cc2)CC1	-21.5	-39.9	-2.0	-0.7	-0.03	nt
CCOC(=O)CN1C(=O)N[C@H](c2ccc(Br)cc2)C(C(C)=O)=C1C	45.9*	-45.4	-1.8	nt	0.42	nt
Nc1ccc(C(=O)OCC(=O)Nc2ccc3c(c2)OCO3)cc1[N+](=O)[O-]	-0.9	98.4*	-2.7	-3.7	0.03	nt
Cn1c(SCC(=O)Nc2ccccc2)nc(O)cc1=O	-4.7	61.6*	-2.0	nt	-0.1	-3.3
Cc1ccc(S(=O)(=O)O/N=C2\CCCc3ccccc32)cc1	-3.9	-11.9	-1.9	-0.5	1.57	-6.0
CC(C)CC(=O)O/N=C1\C(=O)N(c2ccccc2)c2ccccc21	2.4	-46.6	-1.5	nt	-1.31	nt
O=C1c2ccccc2C(=O)C1c1ccc2ccccc2n1	-8.2	53.8*	-1.5	1.6	-0.8	-8.7
COc1ccccc1C(=O)O/N=C(\N)c1ccc(Cl)cc1	-22.0	-21.1	-1.0	nt	-1.74	nt
Cc1ccsc1/C=N/NC(=O)CSCc1ccc(Cl)cc1	-7.4	-2.5	1.7	0.7	-1.02	nt
c1cnc(SCCOc2cccc3ccccc23)nc1	-16.3	-43.9	0.6	-0.2	-1	9.6
CN1C(=O)NC(c2ccc(O)cc2)C(C(=O)c2cccs2)C1(O)C(F)(F)F (configuration not stated)	33.6*	-15.2	-3.2	nt	-0.1	-8.8
C=C(C)COc1ccc(-c2[nH]ncc2-c2ccccc2OC)c(O)c1	-10.7	89.7*	-6.0	0.4	-2.23	-18.4
Cc1ccc(-c2noc(C3CCCN(S(=O)(=O)c4ccc5ccccc5c4)C3)n2)o1 (configuration not stated)	0.2	-29.2	7.3*	-0.3	0.12	-38.1
O=C(Nc1ncc(Cc2cccc(Cl)c2)s1)c1ccc([N+](=O)[O-])cc1	-5.5	-14.7	0.1	nt	0.05	nt
Cc1ccc(C(=O)OCC(=O)NCc2ccco2)cc1	56.1*	-29.4	-1.6	-0.4	-0.14	6.3
CCn1c(=O)c(C(=O)Nn2c(C)nc3ccccc3c2=O)c(O)c2ccccc21	-22.5	99.3*	-1.4	0.0	-2.5	-14.8
COc1cccc(C(=O)O/N=C(\N)Cc2ccc(Cl)cc2)c1	-12.7	100.0*	-3.2	-6.3	-2.31	nt
O=c1c2ccccc2nc(-c2ccc(Cl)c(Cl)c2)n1O	76.2*	-17.2	-1.8	-1.1	1.18	-1.3
COc1ccc(C2C(C(=O)Nc3ccc(F)cc3)=C(C)Nc3nc(CCCO)nn32)cc1 (configuration not stated)	-1.9	-1.9	-1.4	-0.4	1.21	-0.5
O=C(COC(=O)c1ccccc1)NCc1ccco1	-12.2	-6.9	-0.5	0.0	-0.5	10.0
O=C(NN1C(=O)c2ccccc2NC1c1ccccc1OCc1ccccc1)c1ccncc1 (configuration not stated)	29.1*	-40.6	-1.7	-1.0	-0.18	nt
CCCCCCN1N=C(C)C(C(=O)c2ccc(Cl)cc2)C1=O (configuration not stated)	-5.1	87.5*	-2.1	-2.7	0.86	nt
CCCCCCCC(=O)N/N=C(/C)c1c(O)cc(C)oc1=O	40.2*	-13.0	-2.9	nt	0.54	nt
